Measurements from ChEMBL document CHEMBL1156963, “Regioselective one-pot synthesis and anti-proliferative and apoptotic effects of some novel tetrazolo[1,5-a]pyrimidine derivatives” (Bioorg Med Chem, 2010).
Active and inactive are the calls of the source. The calls are words filed in the database; no cut-off is given here.

Tests used:
[1] = test system: Ehrlich; assay: Antitumor activity against mouse EAC cells transplanted in Albino mouse assessed as decrease in total number of cells at 10 mg/kg, po QD for 2 weeks using trypan blue staining by Neubauer hemocytometry relative to control; format: functional, organism-based; set-up: dose 10 mg/kg
In short: (§1)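 Female albino mice each received 0.2 ml EAC ascites intraperitoneally (stock aliquot diluted 1:50 in saline). Dosing was 10 mg/kg in 10% DMSO by gastric intubation, daily for 2 weeks from the day of inoculation, against a 10% DMSO vehicle group (12 mice per group). At the end, under ether, 0.2 ml saline was given ip and ascites aspirated 1 min later. Aliquot volume was measured. Live and dead cells were counted by trypan blue on a Neubauer haemocytometer. Mean ± SE, LSD.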

[2] = test system: Ehrlich; assay: Antitumor activity against mouse EAC cells transplanted in Albino mouse assessed as decrease in number of living cells at 10 mg/kg, po QD for 2 weeks using trypan blue staining by Neubauer hemocytometry relative to control; format: functional, organism-based; set-up: dose 10 mg/kg; in short: as §1
[3] = test system: Ehrlich; assay: Induction of apoptosis in mouse EAC cells transplanted in Albino mouse assessed as decrease in Bcl-2 level in cytoplasm of cells at 10 mg/kg, po QD for 2 weeks […] relative to control; format: functional, organism-based; set-up: dose 10 mg/kg
[4] = Antitumor activity against mouse EAC cells transplanted in Albino mouse assessed as increase in cell mortality rate at 10 mg/kg, po QD for 2 weeks using trypan blue staining by Neubauer hemocytometry relative to control; format: functional, Ehrlich
In short: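 Female albino mice given 0.2 ml EAC (1:50 dilution in saline of aliquot from stock mice) i.p.; dosed orally by gastric intubation in 10% DMSO daily for 2 weeks from day of inoculation, vehicle controls. At end, ascites collected after 0.2 ml saline i.p. under ether; alive/dead cells counted by trypan blue exclusion, percent dead per mouse; mean ± SE, LSD test.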

[5] = test system: HepG2; assay: Cytotoxicity against human HepG2 cells after 48 hrs by sulforhodamine B assay; format: functional, cell-based
In short: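 HepG2 monolayers were treated with graded concentrations (0–100 range) for 48 h at 37 °C. Cells were then fixed and stained with sulforhodamine B, excess dye was removed with acetic acid, and bound dye was dissolved in Tris-EDTA for colorimetric reading. Survival fraction was plotted against concentration.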

[6] = Antitumor activity against mouse EAC cells transplanted in Albino mouse assessed as decrease in EAC-aliquot volume at 10 mg/kg, po QD for 2 weeks relative to control (Rvb= 5.77+/-0.39 ml); format: functional, Ehrlich; in short: as §1
[7] = Growth inhibition of mouse EAC cells at 25 ug/ml after 2 hrs using trypan blue staining by Neubauer hemocytometry; format: functional; conditions: Ehrlich, read-out: GI
In short: (§2)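 EAC cells at 2.5 × 10^5 cells/ml in PBS were exposed to three compound concentrations for 2 h at 37 °C in 5% CO2. An equal volume of trypan blue was then added. Stained (dead) and unstained cells were counted on a Neubauer haemocytometer, and percent dead cells was calculated per test.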

[8] = test system: Ehrlich; assay: Antitumor activity against mouse EAC cells transplanted in Albino mouse assessed as increase in number of dead cells at 10 mg/kg, po QD for 2 weeks using trypan blue staining by Neubauer hemocytometry relative to control; format: functional, organism-based; set-up: dose 10 mg/kg; in short: as §1
[9] = test system: Ehrlich; assay: Induction of apoptosis in mouse EAC cells transplanted in Albino mouse assessed as increase in p53 level at 10 mg/kg, po QD for 2 weeks […] relative to control; format: functional, organism-based; set-up: dose 10 mg/kg
[10] = Growth inhibition of mouse EAC cells at 50 ug/ml after 2 hrs using trypan blue staining by Neubauer hemocytometry; format: functional; conditions: Ehrlich, read-out: GI; in short: as §2
[11] = Toxicity in Albino mouse assessed as mortality after 48 hrs; format: organism-based; conditions: in vivo
[12] = Antitumor activity against mouse EAC cells transplanted in Albino mouse assessed as increase in survival at 10 mg/kg, po QD for 2 weeks relative to control; format: functional, Ehrlich
In short: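 Female albino mice inoculated i.p. with 0.2 ml 1:50 saline-diluted EAC; oral gavage in 10% DMSO daily between 10 and 12 AM for 2 successive weeks from inoculation day; vehicle-treated controls (12 mice per group). Survival percent = survived/total animals × 100.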

[13] = Growth inhibition of mouse EAC cells at 100 ug/ml after 2 hrs using trypan blue staining by Neubauer hemocytometry; format: functional; conditions: Ehrlich, read-out: GI; in short: as §2

c1nc2nnnn2c2c1CCCC2
Activity [1]: Active
Activity [2]: Active
Activity [3]: Active
Activity [4]: 8.24%
Activity [5]: Dose-dependent effect
Activity [6]: 2.52 mL
inhibition of growth at 25 µg/mL [7]: 10%
Activity [8]: Active
Activity [9]: Active
inhibition of growth at 50 µg/mL [10]: 25%
LD50 at 48 h [11]: 500 mg/kg
Activity [12]: 83.33%
inhibition of growth at 100 µg/mL [13]: 45%
